Rows were chosen to be rich in hits. Some 2.9% of all compounds tested hit in one or more screens of this group.
CHO parental Ca – signal in parental CHO cells, OX1R antagonist counter-screen. AID 463079. parental CHO-K1, ATP-induced calcium, Fluo-8 fluorescence. inhibition, % at 5.6 µM. 330,000 compounds, 0.63% hits;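 active = inhibition above that plate's mean sample inhibition plus 3 SD, cut at about 26% in these data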;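 also: 0% = ATP-challenged DMSO wells and 100% = DMSO wells without ATP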
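Measured by: calcium-sensitive Fluo-8 fluorescence / Test system: CHO parental line / Controls: ATP-challenged DMSO wells low, unchallenged DMSO wells high / Measure: % inhibition / Compound: single nominal dose of 5.6 µM per compound / Replicates: single well per compound, no replicates / Reagent: ATP as calcium-mobilizing challenge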
CHO-K1 Ca PAM – counter-screen for M1 PAMs: effect in parental CHO-K1 cells. ATP EC20, Fluo-8 calcium fluorescence; 0% at ATP EC20, 100% at ATP max. activation, % at 3 µM. 360,000 compounds, 0.02% hits. AID 602247;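 active = activation above the run cutoff, the mean activation of all test compounds plus 3 SD, cut at about 40% in these data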;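 also: peak over basal fluorescence ratio in a 140 s read after ATP addition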
OX1R antag-1 – OX1R (human) antagonism | 330,000 compounds, 1.8% hits | inhibition, % at 6.6 µM | O43613 | AID 485270 | OX1R-expressing cells, FRET antagonist read-out; in the data active = inhibition mostly above about 38%, no sharp cut-off; inactive = mostly below about 40%;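 also: 0% = agonist challenge alone and 100% = reference antagonist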
Target sequence (O43613 whole entry, looked up): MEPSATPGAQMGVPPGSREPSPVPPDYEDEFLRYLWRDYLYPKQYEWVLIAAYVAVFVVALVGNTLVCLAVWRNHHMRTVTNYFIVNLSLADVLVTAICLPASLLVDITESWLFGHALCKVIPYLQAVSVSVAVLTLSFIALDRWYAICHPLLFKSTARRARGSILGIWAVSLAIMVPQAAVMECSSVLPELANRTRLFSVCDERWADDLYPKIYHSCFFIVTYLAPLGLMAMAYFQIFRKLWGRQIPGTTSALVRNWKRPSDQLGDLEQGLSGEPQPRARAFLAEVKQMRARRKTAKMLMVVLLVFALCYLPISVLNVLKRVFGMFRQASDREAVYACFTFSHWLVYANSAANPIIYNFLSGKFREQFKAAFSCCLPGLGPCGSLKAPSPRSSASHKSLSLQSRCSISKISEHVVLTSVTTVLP
OX1R antag-2 – blocks the human orexin 1 receptor; 330,000 compounds, 0.43% hits; inhibition, % at 5 µM; CHO/OX1R cells, Fluo-8 calcium fluorescence, orexin A; AID 434989; O43613;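 active = inhibition above its plate's threshold, mean inhibition of all tested compounds on the plate plus 3 SD, cut at about 37% in these data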;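 also: 0% = orexin A challenge wells and 100% = SB-334867-A antagonist wells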
CHO-K1 Ca ag – counter-screen for M1 agonists: effect in parental CHO-K1 cells; Fluo-8 calcium fluorescence; scaled to maximal ATP response, vehicle zero; AID 602248; 360,000 compounds, 0.48% hits; activation, % at 3 µM; in the data active = activation above about 15%;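 also: untransfected CHO-K1 host cells lacking M1 receptor as counterscreen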
CHO-K1 Ca antag – counter-screen for M1 antagonists: effect in parental CHO-K1 cells; 360,000 compounds, 0.6% hits; AID 602250; ATP-induced calcium, Fluo-8 fluorescence; inhibition, % at 3 µM;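 active = inhibition above a per-plate cutoff, the plate's mean sample inhibition plus 3 SD, cut at about 24% in these data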;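 also: 0% = DMSO plus EC80 ATP and 100% = DMSO alone without ATP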
OX1R Ca confirm – OX1R (human) antagonism, confirmed | shares compounds with OX1R antag-2 | CHO/OX1R cells, orexin A calcium Fluo-8 fluorescence | inhibition, % at 5 µM | 1,100 compounds, 38% hits; in the data active = inhibition above about 29%;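 also: 0% = agonist challenge alone and 100% = reference antagonist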
CHO Ca triplic – counter-screen: parental CHO calcium response change, triplicate; parental CHO-K1, ATP-induced calcium, Fluo-8 fluorescence; shares compounds with OX1R antag-2; inhibition, % at 5.6 µM; 1,100 compounds, 9.3% hits;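 active = inhibition above a per-plate limit, the mean inhibition of that plate's test compounds plus 3 SD, cut at about 25% in these data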;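 also: 0% = ATP challenge with DMSO and 100% = DMSO without ATP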
OX1R HTRF conf – confirmation of human orexin 1 receptor antagonists, HTRF format; shares compounds with OX1R antag-1; OX1R-expressing cells, HTRF antagonist assay; inhibition, % at 6.6 µM; 1,800 compounds, 49% hits; AID 492964; in the data active = inhibition above about 55%;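 also: CHO cells expressing OX1R stimulated with orexin A at about EC80; 0% = agonist challenge alone and 100% = reference antagonist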
CHO-K1 HTRF – counter-screen: parental CHO-K1 HTRF response; shares compounds with OX1R antag-1; parental CHO-K1 cells, HTRF counterscreen; AID 493232; 1,800 compounds, 48% hits; inhibition, % at 6.6 µM; in the data active = inhibition above about 17%;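 also: 0% = agonist challenge with vehicle and 100% = vehicle alone without agonist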
Numbers without * were called inactive; x = no result given.

SMILES	CHO parental Ca	CHO-K1 Ca PAM	OX1R antag-1	OX1R antag-2	CHO-K1 Ca ag	CHO-K1 Ca antag	OX1R Ca confirm	CHO Ca triplic	OX1R HTRF conf	CHO-K1 HTRF
CNc1oc(-c2cccc3ccccc23)nc1C#N	-15	2	90*	92*	0	1	68*	-2	94*	5
O=C(N/N=C/C(Br)=C/c1ccccc1)c1cc(-c2ccco2)[nH]n1	-12	9	73*	26	1	-12	50*	7	87*	9
Cn1cccc1C(=O)OCC(=O)NNC(=O)c1ccc([N+](=O)[O-])cc1	-1	6	22	3	0	-5	x	x	x	x
COc1ccc(S(=O)(=O)N2CCCC2C(=O)Nc2nc3c(s2)CCCC3)cc1 (stereo not drawn)	-36	12	95*	45*	2	-4	44*	-5	88*	2
OC(c1nc2ccccc2[nH]1)C(O)c1nc2ccccc2[nH]1 (stereo not drawn)	-16	-11	-8	-18	0	7	x	x	x	x
COc1ccc(C)cc1NC(=O)c1ccccc1NS(=O)(=O)c1ccc(Cl)s1	28	0	62*	23	12	12	9	46*	42	9
OCC1(Cc2ccccc2Cl)CCN(C/C=C/c2ccccc2)CC1	-3	4	9	-23	3	3	x	x	x	x
CC(/C=N/NC(=O)c1cc(-c2cccs2)[nH]n1)=C\c1ccccc1	-15	10	88*	45*	2	-9	45*	-2	73*	11
COc1ccc(OC)c(CCNC(=O)Cn2ccc3cc(S(=O)(=O)N4CCCC4)ccc32)c1	-6	8	54*	26	5	-5	22	-5	63*	3
Cc1cccc(NS(=O)(=O)c2nnc(NC(=O)CC(C)C)s2)c1	4	7	9	12	2	-9	x	x	x	x
O=C(Nc1sc2c(c1C(=O)NCC1CCCO1)CCCC2)c1cccs1 (stereo not drawn)	15	2	40*	48*	0	-18	-4	-11	45	9
Cc1ccc(S(=O)(=O)c2ccc([N+](=O)[O-])cn2)cc1	27	-10	28	23	0	15	x	x	x	x
Cc1ccsc1C(=O)OCC(=O)N(Cc1ccccc1)C(C)C	-27	25	76*	40*	0	-15	25	-7	68*	-2
Nc1nc(CSc2nnnn2-c2ccccc2)nc(N2CCCc3ccccc32)n1	-7	6	83*	65*	1	-2	30*	0	44	-3
Cc1ccc([C@@H]2CC=C(C(=O)O)[C@H](c3cccc(Cl)c3)N2S(=O)(=O)c2ccccc2C)cc1	2	-2	86*	81*	0	9	48*	-1	89*	4
CCCCNC(=O)C1(C)CCC(=O)N1CC(F)(F)F (stereo not drawn)	x	5	x	x	1	12	x	x	x	x
Cc1cc(CNC(=O)COc2cc(F)ccc2[N+](=O)[O-])c2ccccc2n1	-1	-3	105*	35	14	6	11	4	34	9
